PAX8 inh HTS: inhibitors of PAX8-driven TPO luciferase reporter, primary screen, RMG-I cells, single concentration. actives 1.2% (n = 360,000). inhibition, % at 12.6 µM. SteadyGlo, 24 h. AID 652154, 2013;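 active = mean replicate inhibition at least 60% with every replicate also reaching 60%; inconclusive = only one of the two criteria is met; inactive = mean below 60% and not all replicates reaching 60%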;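 note: luciferase light reporting Pax8 driven TPO promoter activity; plate controls were median of neutral control wells for no effect and mitoxantrone controls for full effect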
PfHsp90 set2: growth inhibition of PfHsp90-expressing yeast, primary screen, antimalarial PfHsp90 inhibitor project, S. cerevisiae, BacTiter-Glo luminescence, single point, set 2; BacTiter-Glo ATP, 48 h; yeast lacking PDR1 and PDR3 efflux regulators; inhibition, % at 9.4 µM; actives 0.32% (n = 310,000); AID 504621, 2011;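 active = every replicate shows inhibition above about 80%, whatever the replicate mean, limit read from the data; inconclusive = mean inhibition reaches the set limit but some replicate falls short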;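 note: 0% = DMSO neutral controls and 100% = 20 µM radicicol positive controls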
Arr AP2 block: inhibitors of beta-arrestin/AP2 binding, primary screen, biochemical, GPCR trafficking, flow cytometry | FITC-arrestin peptide / GST-AP2 beads; AP2 beta2 appendage carries R879A mutation | inhibition, % at 10 µM | AID 504490, 2011 | actives 0.31% (n = 340,000);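 active = inhibition above a set limit, near 3 SD of compounds lacking own fluorescence, cut at about 54% in these data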;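 note: plate controls were DMSO wells for no effect and 5 µM unlabelled arrestin peptide for full effect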
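System: GST-AP2 R879A bound to glutathione beads, E. coli-expressed. Also added: 50 nM FITC-arrestin peptide. Schedule: compound with beads 12 min RT, then probe 1 h RT. Signal: bead flow cytometry, FITC channel. Read-out basis: percent response.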
HIV Env fusion: inhibitors of HIV-1 Env-driven cell-cell fusion, primary screen, HeLa-JRFL effector, CEM21 target cells, luciferase; inhibition, % at 12.3 µM; actives 1.1% (n = 360,000); AID 651610, 2012;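 active = mean replicate inhibition score of at least 50 and every replicate individually at or above 50; inconclusive = only one of the two criteria met; inactive = mean below 50 and not all replicates reaching 50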;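 note: 0% = plate neutral controls and 100% = maraviroc near 300 nM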
N-glyco inh: increase of ERlucT glycosylation luciferase signal, primary screen, N-linked glycosylation inhibitor project, D54 ERlucT cells, luminescence, set 2. AID 588692, 2011. reporter increase, % at 12.5 µM. D54 ERlucT glycosylation luciferase reporter, 24 h; percent of 100 nM tunicamycin response. actives 0.23% (n = 360,000);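 active = mean luciferase reporter signal, scaled so untreated is 0 and the glycosylation-blocking control 100, at or above a set limit in every replicate; inconclusive = mean reaches the limit but not every replicate does; inactive = mean below the limit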;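 note: luciferase carries N-glycosylation sites so blocking glycosylation raises the light; 0% = median of neutral control wells and 100% = median of 100 nM tunicamycin wells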
Rtt109 Vps75: inhibitors of C. albicans Rtt109/Vps75 HAT, primary screen, biochemical, ThioGlo CoA-SH fluorescence, plate reader | Histone acetyltransferase RTT109 (Candida albicans (strain SC5314 / ATCC MYA-2876)), … | purified Rtt109/Vps75, 4 h | inhibition, % at 34.9 µM | AID 540336, 2011 | actives 0.16% (n = 330,000);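 active = inhibition of at least 50% in every replicate; inconclusive = best replicate reaches 50% inhibition but some replicates fall short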
Target sequence (Q5AAJ8 whole entry, looked up): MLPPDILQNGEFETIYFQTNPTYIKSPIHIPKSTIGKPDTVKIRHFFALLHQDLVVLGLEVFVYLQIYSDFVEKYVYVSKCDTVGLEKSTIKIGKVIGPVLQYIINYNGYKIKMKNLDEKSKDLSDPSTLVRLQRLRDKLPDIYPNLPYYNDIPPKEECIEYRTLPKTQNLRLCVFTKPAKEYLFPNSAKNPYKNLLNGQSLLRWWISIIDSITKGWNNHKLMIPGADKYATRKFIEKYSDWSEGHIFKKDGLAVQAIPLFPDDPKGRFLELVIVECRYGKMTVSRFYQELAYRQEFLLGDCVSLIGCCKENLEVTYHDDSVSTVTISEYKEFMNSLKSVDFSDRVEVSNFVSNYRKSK
Numbers without * were called inactive; i = inactive; ? = inconclusive; nt = no result given; + = active, no number; ! = not confirmed by another sample; [ ] = another dose, or the depositor's remark. The list is not random: actives were taken first. Their share in the collection is about 2.3%.

SMILES	PAX8 inh HTS	PfHsp90 set2	Arr AP2 block	HIV Env fusion	N-glyco inh	Rtt109 Vps75
CS(=O)(=O)N1CCC(Oc2cccc(C(=O)NCCCC3CCCC3)c2)CC1	nt	15.0	60.9*	nt	nt	-3.0
C[C@@H]1CCCCO[C@H](CN(C)S(=O)(=O)c2ccc(Cl)cc2)[C@H](C)CN([C@@H](C)CO)C(=O)c2cc(N(C)C)ccc2O1	77.1*	nt	nt	7.7[16.7 µM]	nt	nt
FC(F)(F)c1cccc(Cn2c3[n+](c4ccc(C(F)(F)F)cc42)CCCCC3)c1	18.8	-55.9	-8.1	-14.9	-1.9	-7.5
CC1(C)C(C=C(Cl)Cl)C1C(=O)Nc1ccc([N+](=O)[O-])cc1 (centres undefined)	98.7*	nt	nt	10.5	nt	nt
COc1ccc(/C=C(/C(=O)c2cccs2)N2C=CC=CC2=C(C#N)C#N)cc1	-7.9	3.4	-1.1	i	-0.8	9.2
O=C1CN(S(=O)(=O)c2ccccc2)C[C@H]2[C@@H](c3ccc(Br)cc3)[C@H](CO)N12	-20.0	nt	nt	nt	nt	nt
CCNC(=O)C[C@H]1CC[C@H]2[C@@H](COc3ccc(NC(=O)Nc4ccc(Cl)cc4)cc3C(=O)N2C)O1	12.7	nt	nt	8.2[16.7 µM]	nt	nt
COc1ccc(OC)c(Nc2nc(=O)c3cccnc3s2)c1	nt	-6.1	10.1	nt	3.4	112.3*
COCC(=O)N1C[C@H](C)[C@H](OC)CN(C)C(=O)c2cc(NS(C)(=O)=O)ccc2OC[C@@H]1C	-3.4	nt	nt	0.9[16.7 µM]	nt	nt
C[C@@H]1CN([C@H](C)CO)C(=O)c2cc(NS(=O)(=O)c3ccc(Cl)cc3)ccc2O[C@@H](C)CCCCO[C@@H]1CN(C)Cc1ccc2c(c1)OCO2	-11.5	nt	nt	68.5*![16.7 µM]	nt	nt
COc1ccc(/C=C2/CCC(CN3CCOCC3)C2=O)cc1 (centres undefined)	5.0	146.3*	18.9	-51.9	-16.8	3.0
COC(=O)C[C@H]1CC[C@@H]2[C@@H](COc3ccc(NC(=O)Nc4ccccc4C)cc3C(=O)N2C)O1	9.6	nt	nt	8.8[16.7 µM]	nt	nt
COc1ccc(S(=O)(=O)N[C@H]2CC[C@H](CCn3cc(-c4cccc(F)c4)nn3)O[C@@H]2CO)cc1	28.7	nt	nt	5.5[16.7 µM]	nt	nt
O=C(C[C@H]1CC[C@H](NS(=O)(=O)c2ccccc2)[C@H](CO)O1)NCc1ccccc1F	-13.9	nt	nt	8.0[16.7 µM]	nt	nt
Cc1cc(OCC(=O)Nc2ccncc2)ccc1Cl	-5.8	-10.7	37.3	15.1	3.2	33.0
CO[C@H]1CN(C)C(=O)c2cc(NC(=O)C3CC3)ccc2OC[C@H](C)N(CCc2ccccc2)C[C@H]1C	-0.4	nt	nt	-2.8[16.7 µM]	nt	nt
O=c1ccn(Cc2ccccc2)cc1	13.7	nt	2.5	6.5	2.2	12.9
Cc1noc(C)c1S(=O)(=O)Nc1ccc2c(c1)C(=O)N([C@@H](C)CO)C[C@H](C)[C@@H](CN(C)Cc1ccc3c(c1)OCO3)OCCCC[C@@H](C)O2	-13.2	nt	nt	-38.3[16.7 µM]	nt	nt
Nc1nc(CCl)nc(Nc2ccc3ccccc3c2)n1	97.9*	0.2	1.9	-32.7	4.7	10.1
C[C@@H]1CN([C@@H](C)CO)S(=O)(=O)c2ccc(C#Cc3ccccc3F)cc2O[C@H]1CN(C)CC1CCOCC1	94.1*	nt	nt	21.3[16.7 µM]	nt	nt
CS(=O)(=O)N(Cc1ccc(Cl)cc1)c1ccc(C(=O)NCCC2=CCCCC2)cc1	nt	nt	-7.9	85.3*	0.5	3.6
c1ccc(-c2cn(-c3ccccc3)c3[n+]2CCS3)cc1	20.0	-11.9	-23.5	29.3	-0.4	-2.1
CC1=CC(=O)C=C(C)C1=NOS(=O)(=O)c1ccccc1	nt	106.5*	4.9	nt	16.6	7.8
O=C1C=C(NCc2ccccc2)CCC1	74.0*	-29.6	-12.2	5.9	-0.1	1.1
O=C(NC(=C(Cl)Cl)S(=O)(=O)c1ccc(Cl)cc1)c1ccccc1	30.8	8.0	-7.8	-63.3	58.7*	-12.0
SMILES	PAX8 inh HTS	PfHsp90 set2	Arr AP2 block	HIV Env fusion	N-glyco inh	Rtt109 Vps75
O=C(c1ccncc1)N1CCN(c2cc(-c3ccccc3)nc3cc(-c4cccc(Cl)c4)nn23)CC1	68.2*	nt	nt	?	-13.0	nt
O=C(C[C@@H]1C[C@@H]2c3cc(NC(=O)C4CCOCC4)ccc3O[C@@H]2[C@H](CO)O1)NCCc1ccccc1	-1.2	nt	nt	62.9*[16.7 µM]	nt	nt
CC(=NNC(=S)Nc1cccc(C)c1)c1ccccn1	77.9*	112.3*	9.9	-28.7	-8.0	-3.1
C[C@H](CO)N1C[C@H](C)[C@@H](CN(C)Cc2ccc3c(c2)OCO3)OCCCC[C@H](C)Oc2ccc(NC(=O)Cc3ccccc3)cc2C1=O	-7.9	nt	nt	-35.4[16.7 µM]	nt	nt
Cc1ccc(NC(=O)C2=C(c3ccccc3)S(=O)(=O)CCS2(=O)=O)cc1	115.9*	18.5	3.0	-40.5	2.7	nt
C[C@@H]1CN([C@H](C)CO)C(=O)c2cc(NC(=O)CCC(F)(F)F)ccc2O[C@H]1CN(C)Cc1ccc(C(=O)O)cc1	4.9	nt	nt	nt	nt	nt
COc1ccc(NC(=O)c2sc3ncnc(N4CCN(c5ccccn5)CC4)c3c2C)cc1Cl	39.4	103.0*	4.0	5.0	-3.1	-0.4
C[C@H]1CN([C@@H](C)CO)C(=O)c2cc(NC(=O)Cc3ccccc3)ccc2O[C@H]1CN(C)C(=O)Nc1ccc2c(c1)OCO2	5.5	nt	nt	2.8[16.7 µM]	nt	nt
CC(C)(C)c1cc(-c2nc(N)nc(N)n2)c(O)c(C(C)(C)C)c1	3.8	+	33.3	15.4	-2.8	?
Cc1onc(-c2ccccc2)c1C(=O)Nc1nnc(C(C)C)s1	-15.9	-2.9	12.3	-2.1	1.3	4.2
C[C@@H]1CN([C@H](C)CO)C(=O)c2cc(C#CC3CC3)cnc2O[C@H]1CN(C)C(=O)C1CCCCC1	nt	nt	nt	17.5[16.7 µM]	nt	nt
Cc1cc(CN(C)C(=O)CC2C(=O)NCCN2Cc2c(F)cccc2Cl)n[nH]1 (centres undefined)	-17.6	-28.0	4.2	64.7*	0.8	8.9
N#Cc1c(-c2ccccc2)nc(SCC(=O)N(c2ccccc2)c2ccccc2)[nH]c1=O	19.5	-11.9	11.3	8.8	-1.4	26.0
CN(C)C(=O)c1cccc(-c2ccc([C@@H]3[C@H]4CN(C(=O)C5CCC5)CCCCN4[C@H]3CO)cc2)c1	2.7	nt	nt	nt	nt	nt
CC[n+]1ccccc1/C=C1\Sc2ccc(C)cc2N1C	42.4	5.7	-20.9	29.3	9.9	-0.8
COc1cccc(/C=C2/SC(=S)N(CCCC(=O)Nc3ccc(O)cc3)C2=O)c1	nt	22.3	-7.6	nt	nt	9.1
C[C@@H]1CN([C@@H](C)CO)C(=O)Cc2cc(NS(=O)(=O)c3cccs3)ccc2O[C@H]1CN(C)Cc1ccc(C(F)(F)F)cc1	91.4*	nt	nt	77.5*[16.7 µM]	nt	nt

Screens: PubChem, several laboratories
